Results pooled from the literature.
pEC50, pIC50: −log10 of the molar value.

SMILES	organism	test	test system	setting	quantity	result
Cl.O=C(O)CNC(=O)c1ccc(NC(=O)c2cc(Br)c(Br)[nH]2)c(N2CCNCC2)c1	Enterococcus faecium	microbial growth, broth dilution	ATCC35667	–	MIC	> 32 µg/mL
Cc1ccc(Cn2cc(C(=O)N/N=C/c3ccc([N+](=O)[O-])o3)c(=O)c3cc([N+](=O)[O-])ccc32)cc1	Trypanosoma brucei	parasite growth, resazurin	–	72 h	pEC50	< 5.40
Cc1cc(C)c(C#N)c(SCc2ccccc2)n1	Trypanosoma brucei	parasite growth, resazurin	RHODESIENSE	–	pEC50	< 4.19
CC(C)(C)OC(=O)N[C@@H]1CCN(c2cc(C(=O)NCC(=O)O)ccc2NC(=O)c2cc(Br)c(Br)[nH]2)C1	Enterococcus faecium	microbial growth, broth dilution	ATCC35667	–	MIC	> 32 µg/mL
COc1ccc2c(c1)c(=O)c(C(=O)NN)cn2Cc1ccccc1	Trypanosoma brucei	parasite growth, resazurin	–	72 h	pEC50	< 5.40
N=C(N)c1ccc(OCCCCCOc2ccc(C(=N)N)cc2)cc1	Trypanosoma brucei	parasite growth, SYBR Green	–	–	pEC50	7.80
Cc1cc(C)c(C#N)c(SCC(=O)c2ccc(Cl)cc2)n1	Trypanosoma brucei	parasite growth, resazurin	RHODESIENSE	–	pEC50	4.52
COc1cc(NC(=O)c2ccc(C(F)(F)F)cc2C(F)(F)F)ccc1S(N)(=O)=O	Trypanosoma brucei	parasite growth, MTS	–	–	pIC50	< 4.00
Cc1ccc(Cn2cc(C(=O)N/N=C/c3ccc([N+](=O)[O-])o3)c(=O)c3cc(Cl)c(Cl)cc32)cc1	Trypanosoma brucei	parasite growth, resazurin	–	72 h	pEC50	5.99
Cc1cc(C)c(C#N)c(SCC(=O)c2ccc(F)cc2)n1	Trypanosoma brucei	parasite growth, resazurin	–	–	pEC50	4.37
O=C(N/N=C/c1ccc([N+](=O)[O-])o1)c1cn(Cc2ccccc2)c2ccc([N+](=O)[O-])cc2c1=O	Trypanosoma brucei	parasite growth, resazurin	–	72 h	pEC50	6.43
COc1ccc(C(=O)CSc2[nH]c(=O)cc(C(F)(F)F)c2C#N)cc1	Trypanosoma brucei	parasite growth, resazurin	–	–	pEC50	4.51
Cl.N[C@H]1CCN(c2cc(C(=O)NCC(=O)O)ccc2NC(=O)c2cc(Br)c(Br)[nH]2)C1	Enterococcus faecium	microbial growth, broth dilution	ATCC35667	–	MIC	> 32 µg/mL
Cc1cc(C)c(C(N)=O)c(SCC(=O)c2ccc(Cl)cc2Cl)n1	Trypanosoma brucei	parasite growth, resazurin	–	–	pEC50	< 4.19
Cc1[nH]c(C(=O)Nc2ccc(C(=O)NCC(=O)O)cc2N2CC[C@H](NC(=O)OC(C)(C)C)C2)c(Cl)c1Cl	Enterococcus faecium	microbial growth, broth dilution	ATCC35667	–	MIC	> 32 µg/mL
Cc1ccc(Cn2cc(C(=O)NN)c(=O)c3cc(Oc4ccccc4)ccc32)cc1	Trypanosoma brucei	parasite growth, resazurin	–	72 h	pEC50	6.34
